Positions of bridges follow the written chain, without caps; N, C: chain ends. Non-standard residues stand in square brackets, D forms with d. Residues, ends and D or L forms follow the SMILES beside them. Mpa = O=C(O)CCS
Experiments:
Rattus norvegicus [1] = species: Rattus norvegicus; assay: Vasopressor activity in rat; format: organism-based; conditions: in vivo
Rattus norvegicus [2] = species: Rattus norvegicus; assay: Antidiuretic activity in rat; format: functional, Urine
[3] = Retardation factor of the compound by silica gel thin-layer chromatography
Rattus norvegicus [4] = species: Rattus norvegicus; assay: Ratio of antidiuretic activity in rat to vasopressor activity in rat; design: species or system Urine
Method in brief: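 Antidiuretic and vasopressor potencies were each expressed in units/mg from rat assays. The A/P value is the antidiuretic potency divided by the vasopressor potency.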

[5] = target: T1, Oxytocin receptor (Rattus norvegicus) (UniProt P70536); assay: Activity at oxytocin receptor in rat uterus in presence of Mg2+; format: tissue-based
T1 sequence (whole entry): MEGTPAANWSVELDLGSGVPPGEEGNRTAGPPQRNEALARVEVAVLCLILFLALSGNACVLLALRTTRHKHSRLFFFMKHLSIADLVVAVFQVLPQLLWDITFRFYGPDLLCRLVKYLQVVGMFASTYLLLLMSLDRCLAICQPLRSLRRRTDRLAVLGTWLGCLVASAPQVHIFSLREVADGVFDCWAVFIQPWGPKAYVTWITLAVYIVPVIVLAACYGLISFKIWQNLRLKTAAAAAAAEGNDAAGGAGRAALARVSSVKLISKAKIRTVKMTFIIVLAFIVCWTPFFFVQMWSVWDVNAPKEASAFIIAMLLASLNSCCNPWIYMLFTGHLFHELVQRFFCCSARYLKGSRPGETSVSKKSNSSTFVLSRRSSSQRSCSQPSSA

[6] = target: T1, Oxytocin receptor (Rattus norvegicus); assay: Activity at oxytocin receptor in rat uterus; format: tissue-based

Row | SMILES | Activity (Rattus norvegicus [1]) | Activity (Rattus norvegicus [2]) | Rf [3] | Ratio (Rattus norvegicus [4]) | Activity [5] | Activity [6]
1 | C[C@@H](O)[C@@H]1NC(=O)[C@H](Cc2ccccc2)NC(=O)[C@H](Cc2ccc(O)cc2)NC(=O)CCSSC[C@@H](C(=O)N2CCC[C@H]2C(=O)N[C@@H](CCCN=C(N)N)C(=O)NCC(N)=O)NC(=O)[C@H](CC(N)=O)NC1=O | 30 U/mg | 758 U/mg |  |  |  | 
2 | C[C@@H](O)[C@@H]1NC(=O)[C@H](Cc2ccccc2)NC(=O)[C@H](Cc2ccc(O)cc2)NC(=O)CCSSC[C@@H](C(=O)N2CCC[C@H]2C(=O)N[C@H](CCCNC(=N)N)C(=O)NCC(N)=O)NC(=O)[C@H](CC(N)=O)NC1=O | < 0.02 U/mg | 793 U/mg | 0.24 |  |  | 
3 | NC(=O)CC[C@@H]1NC(=O)[C@H](Cc2ccccc2)NC(=O)[C@H](Cc2ccc(O)cc2)NC(=O)[C@@H](N)CSSC[C@@H](C(=O)N2CCC[C@H]2C(=O)N[C@H](CCCN=C(N)N)C(=O)NCC(N)=O)NC(=O)[C@H](CC(N)=O)NC1=O | 1.1 U/mg | 114 U/mg | 0.1 | 30 | 1.02 U/mg | 0.4 U/mg
4 | CC(C)[C@@H]1NC(=O)[C@H](Cc2ccccc2)NC(=O)[C@H](Cc2ccc(O)cc2)NC(=O)CCSSC[C@@H](C(=O)N2CCC[C@H]2C(=O)N[C@H](CCCNC(=N)N)C(=O)NCC(N)=O)NC(=O)[C@H](CC(N)=O)NC1=O ([Mpa]YFVNCP[dR]G-NH2; disulfide 1-6) | < 0.01 U/mg | 1230 U/mg |  |  |  | 
5 | N=C(N)NCCC[C@@H](NC(=O)[C@@H]1CCCN1C(=O)[C@@H]1CSSCCC(=O)N[C@@H](Cc2ccc(O)cc2)C(=O)N[C@@H](Cc2ccccc2)C(=O)N[C@@H](CCC(N)=O)C(=O)N[C@@H](CC(N)=O)C(=O)N1)C(=O)NCC(N)=O (stereo in doubt; 4) |  |  |  |  | 66 U/mg | 47 U/mg
6 | NC(=O)CC[C@@H]1NC(=O)[C@H](Cc2ccccc2)NC(=O)[C@H](Cc2ccc(O)cc2)NC(=O)CCSSC[C@@H](C(=O)N2CCC[C@H]2C(=O)N[C@H](CCCN=C(N)N)C(=O)NCC(N)=O)NC(=O)[C@H](CC(N)=O)NC1=O (stereo in doubt; 4) [DESMOPRESSIN] | 346 U/mg | 1390 U/mg | 0.18 | 4 |  | 
7 | N=C(N)NCCC[C@@H](NC(=O)[C@@H]1CCCN1C(=O)[C@@H]1CSSCCC(=O)N[C@@H](Cc2ccc(O)cc2)C(=O)N[C@@H](Cc2ccccc2)C(=O)N[C@@H](CCC(N)=O)C(=O)N[C@@H](CC(N)=O)C(=O)N1)C(=O)NCC(N)=O (stereo in doubt; 6) |  |  |  |  | 2.9 U/mg | 
8 | NC(=O)CC[C@@H]1NC(=O)[C@H](Cc2ccccc2)NC(=O)[C@H](Cc2ccc(O)cc2)NC(=O)CCSSC[C@@H](C(=O)N2CCC[C@H]2C(=O)N[C@H](CCCN=C(N)N)C(=O)NCC(N)=O)NC(=O)[C@H](CC(N)=O)NC1=O (stereo in doubt; 6) [DESMOPRESSIN] | 0.39 U/mg | 870 U/mg | 0.21 | 80 |  | 
9 | N=C(N)NCCC[C@H](NC(=O)[C@@H]1CCCN1C(=O)[C@@H]1CSSC[C@H](N)C(=O)N[C@@H](Cc2ccc(O)cc2)C(=O)N[C@@H](Cc2ccccc2)C(=O)N[C@@H](CCC(N)=O)C(=O)N[C@@H](CC(N)=O)C(=O)N1)C(=O)NCC(N)=O [VASOPRESSIN] |  | 323 U/mg |  | 1 | 25.5 U/mg | 

Reference: ChEMBL document CHEMBL3272182 (J Med Chem, 1976)
